# Source: ChEMBL document CHEMBL1124366, “Synthesis and biological properties of N63-carboxamides of teicoplanin antibiotics. Structure-activity relationships” (J Med Chem, 1989)
# Legend:
# [1] = tested on: Staphylococcus epidermidis; assay: In vitro minimum inhibitory concentration against Staphylococcus epidermis ATCC 12228; format: functional
# Streptococcus pneumoniae = assay: In vitro minimum inhibitory concentration against Streptococcus pneumoniae UC41; format: functional
# Gram-negative bacteria = assay: Minimum inhibitory concentration of compound against Gram negative bacteria
# Streptococcus pyogenes [2] = assay: Subcutaneously administration into mice infected with Streptococcus pyogenes C 203; format: functional; settings: sc
# How it was run: (§1)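 Mice (five per treatment group, five groups) infected intraperitoneally with about 10⁵ cells of Strep. pyogenes C 203, about 100× the LD50. ED50 (mg/kg) was calculated from the percentage of mice surviving at each dose on day 7.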
# Enterococcus faecalis = assay: In vitro minimum inhibitory concentration against Streptococcus faecalis ATCC 7080; format: functional
# Streptococcus pyogenes [3] = assay: In vitro minimum inhibitory concentration against Streptococcus pyogenes C 203; format: functional
# Staphylococcus aureus = assay: In vitro minimum inhibitory concentration against Staphylococcus aureus Tour; format: functional
# Proteus vulgaris = assay: In vitro minimum inhibitory concentration against Proteus vulgaris X 19 ATCC 881; format: functional
# [4] = tested on: Ac2-L-Lys-D-Ala-D-Ala peptide; assay: Association constant with Ac2-L-Lys-D-Ala-D-Ala
# How it was run: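 UV difference spectroscopy at 24 ± 2 °C in 4-cm unthermostated cells. Antibiotic was at 30 μM in 10% MeOH in sodium phosphate buffer, pH 9, and titrated with Ac2-L-Lys-D-Ala-D-Ala. ΔA was monitored at 294 nm. Ka was taken from the slope of a Scatchard plot.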
# Escherichia coli = assay: In vitro minimum inhibitory concentration against Escherichia coli SKF 12140; format: functional
# Streptococcus pyogenes [5] = assay: In vivo effective dose given perorally to mice infected with Streptococcus pyogenes C 203; format: functional; settings: po; how it was run: as §1
# [6] = tested on: Staphylococcus haemolyticus; assay: In vitro minimum inhibitory concentration against Staphylococcus hemolyticus 602 cell line; format: functional; settings: strain 602
# Pseudomonas aeruginosa = assay: In vitro minimum inhibitory concentration against Pseudomonas aeruginosa ATCC 10145; format: functional
MIC [1],MIC (Streptococcus pneumoniae),MIC (Gram-negative bacteria),MIC (Enterococcus faecalis),MIC (Streptococcus pyogenes [3]),MIC (Staphylococcus aureus),MIC (Proteus vulgaris),Ka [4],MIC (Escherichia coli),MIC (Pseudomonas aeruginosa),SMILES,ED50 (Streptococcus pyogenes [2]),ED50 (Streptococcus pyogenes [5]),MIC [6]
0.016 µg/mL,0.12 µg/mL,–,0.12 µg/mL,0.06 µg/mL,0.06 µg/mL,16 µg/mL,55000 M⁻¹,8 µg/mL,32 µg/mL,CN(C)CCCNC(=O)[C@H]1NC(=O)[C@H]2NC(=O)[C@H](NC(=O)[C@@H]3NC(=O)[C@H]4NC(=O)[C@@H](Cc5ccc(c(Cl)c5)Oc5cc3cc(c5O)Oc3ccc(cc3Cl)[C@H]2O)NC(=O)[C@H](N)c2ccc(O)c(c2)Oc2cc(O)cc4c2)c2ccc(O)c(c2)-c2c(O)cc(O)cc21,0.31 mg/kg,–,–
0.06 µg/mL,0.25 µg/mL,–,0.25 µg/mL,0.12 µg/mL,0.12 µg/mL,> 128 µg/mL,54000 M⁻¹,64 µg/mL,–,CC(=O)NC1C(O[C@@H]2c3ccc(c(Cl)c3)Oc3cc4cc(c3O)Oc3ccc(cc3Cl)C[C@H]3NC(=O)[C@H](N)c5ccc(O)c(c5)Oc5cc(O)cc(c5)[C@H](NC3=O)C(=O)N[C@H]4C(=O)N[C@H]3C(=O)N[C@@H]2C(=O)N[C@H](C(=O)NCCCN(C)C)c2cc(O)cc(O)c2-c2cc3ccc2O)OC(CO)C(O)C1O (some centres not stated),2.2 mg/kg,–,–

# Continued, compound first:
SMILES,MIC [1],MIC (Streptococcus pneumoniae),MIC (Gram-negative bacteria),MIC (Enterococcus faecalis),MIC (Streptococcus pyogenes [3]),MIC (Staphylococcus aureus),MIC (Proteus vulgaris),Ka [4],MIC (Escherichia coli),MIC (Pseudomonas aeruginosa),ED50 (Streptococcus pyogenes [2]),ED50 (Streptococcus pyogenes [5]),MIC [6]
CC(=O)N[C@@H]1[C@H](O[C@@H]2c3ccc(c(Cl)c3)Oc3cc4cc(c3O)Oc3ccc(cc3Cl)C[C@H]3NC(=O)[C@H](N)c5ccc(O)c(c5)Oc5cc(O)cc(c5)[C@H](NC3=O)C(=O)N[C@H]4C(=O)N[C@H]3C(=O)N[C@@H]2C(=O)N[C@H](C(=O)NCCCN(C)C)c2cc(O)cc(O[C@H]4O[C@H](CO)[C@@H](O)[C@@H](O)[C@@H]4O)c2-c2cc3ccc2O)O[C@@H](CO)[C@@H](O)[C@@H]1O,0.12 µg/mL,0.5 µg/mL,> 128 µg/mL,1 µg/mL,0.12 µg/mL,0.5 µg/mL,–,–,–,–,0.81 mg/kg,–,–
CC(=O)NC1C(O[C@@H]2c3ccc(c(Cl)c3)Oc3cc4cc(c3O)Oc3ccc(cc3Cl)C[C@H]3NC(=O)[C@H](N)c5ccc(O)c(c5)Oc5cc(O)cc(c5)[C@H](NC3=O)C(=O)N[C@H]4C(=O)N[C@H]3C(=O)N[C@@H]2C(=O)N[C@H](C(=O)NCCN2CCOCC2)c2cc(O)cc(O)c2-c2cc3ccc2O)OC(CO)C(O)C1O (some centres not stated),0.12 µg/mL,1 µg/mL,–,0.5 µg/mL,0.5 µg/mL,0.12 µg/mL,> 128 µg/mL,34000 M⁻¹,> 128 µg/mL,–,–,–,–
CNCCCNC(=O)[C@H]1NC(=O)[C@H]2NC(=O)[C@H](NC(=O)[C@@H]3NC(=O)[C@H]4NC(=O)[C@@H](Cc5ccc(c(Cl)c5)Oc5cc3cc(c5O[C@@H]3O[C@@H](CO)[C@@H](O)[C@H](O)[C@@H]3NC(=O)CCCCCCC(C)C)Oc3ccc(cc3Cl)[C@H]2O[C@@H]2O[C@@H](CO)[C@@H](O)[C@H](O)[C@@H]2NC(C)=O)NC(=O)[C@H](N)c2ccc(O)c(c2)Oc2cc(O)cc4c2)c2ccc(O)c(c2)-c2c(O[C@H]3O[C@H](CO)[C@@H](O)[C@@H](O)[C@@H]3O)cc(O)cc21,0.06 µg/mL,0.12 µg/mL,–,0.12 µg/mL,0.06 µg/mL,0.12 µg/mL,–,66000 M⁻¹,–,–,0.14 mg/kg,112 mg/kg,0.12 µg/mL
N[C@H]1C(=O)N[C@@H]2Cc3ccc(c(Cl)c3)Oc3cc4cc(c3O)Oc3ccc(cc3Cl)[C@@H](O)[C@@H]3NC(=O)[C@H](NC(=O)[C@@H]4NC(=O)[C@@H](NC2=O)c2cc(O)cc(c2)Oc2cc1ccc2O)c1ccc(O)c(c1)-c1c(O)cc(O)cc1[C@@H](C(=O)O)NC3=O [TEICOPLANIN AGLYCON],0.016 µg/mL,0.12 µg/mL,–,0.12 µg/mL,0.12 µg/mL,0.06 µg/mL,128 µg/mL,30000 M⁻¹,64 µg/mL,> 128 µg/mL,0.95 mg/kg,–,0.25 µg/mL
CCOC(=O)CNC(=O)[C@H]1NC(=O)[C@H]2NC(=O)[C@H](NC(=O)[C@@H]3NC(=O)[C@H]4NC(=O)[C@@H](Cc5ccc(c(Cl)c5)Oc5cc3cc(c5O[C@@H]3O[C@@H](CO)[C@@H](O)[C@H](O)[C@@H]3NC(=O)CCCCCCC(C)C)Oc3ccc(cc3Cl)[C@H]2O[C@@H]2O[C@@H](CO)[C@@H](O)[C@H](O)[C@@H]2NC(C)=O)NC(=O)[C@H](N)c2ccc(O)c(c2)Oc2cc(O)cc4c2)c2ccc(O)c(c2)-c2c(O[C@H]3O[C@H](CO)[C@@H](O)[C@@H](O)[C@@H]3O)cc(O)cc21,0.12 µg/mL,0.06 µg/mL,–,0.12 µg/mL,0.06 µg/mL,0.25 µg/mL,–,120000 M⁻¹,–,–,0.1 mg/kg,> 300 mg/kg,–
